From PubChem
Rows were chosen to be rich in hits. Some 3% of all compounds tested hit in one or more screens of this group.
TMEM16A act: mouse TMEM16A channel activation, primary screen. Q8BHY3. HEK293 TMEM16A/YFP-H148Q/I152L, iodide quench fluorescence; hits give low values. B-score at 10 µM. hit rate 0.3% among 340,000;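 active means fluorescence-ratio B-score plate-corrected deviation score at least 3 library SD below zero, with starting fluorescence score within 5 deviations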;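 further: channel opened by trigger with iodide after compound preincubation; score built on the fluorescence ratio of max minus min over baseline; more negative score means more quench and so TMEM16A activation or potentiation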
ANO1 block: inhibitors of mouse TMEM16A calcium-activated chloride channel. Q8BHY3. HEK293 TMEM16A/YFP iodide influx fluorescence, ionomycin. hit rate 1.2% among 310,000. AID 588511. normalized B-score (activity score, 25-100; higher = stronger inhibition) at 10 µM;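 active means ratio plate-corrected score three or more library SD toward inhibition, starting fluorescence score within five deviations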;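 further: score derived from kinetic fluorescence span divided by baseline fluorescence per well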
FID counter: displaces DNA intercalator in HCV helicase counter-screen | inhibition, % at 7.9 µM | hit rate 0.17% among 290,000 | DNA fluorescent intercalator displacement, fluorescence; in the data active means inhibition above about 37%;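 further: higher means more ethidium bromide displaced from hairpin DNA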
SR-BI HDL uptake: inhibitors of mouse SR-BI mediated HDL lipid uptake; AID 488896; Q61009; hit rate 0.96% among 320,000; ldlA[mSR-BI] CHO cells, DiI-HDL uptake fluorescence, 3 h; inhibition, % at 12.5 µM;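 active means mean replicate inhibition of at least 70% and a set share of replicates each scoring 70 or more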
Target sequence (Q61009 whole entry, looked up): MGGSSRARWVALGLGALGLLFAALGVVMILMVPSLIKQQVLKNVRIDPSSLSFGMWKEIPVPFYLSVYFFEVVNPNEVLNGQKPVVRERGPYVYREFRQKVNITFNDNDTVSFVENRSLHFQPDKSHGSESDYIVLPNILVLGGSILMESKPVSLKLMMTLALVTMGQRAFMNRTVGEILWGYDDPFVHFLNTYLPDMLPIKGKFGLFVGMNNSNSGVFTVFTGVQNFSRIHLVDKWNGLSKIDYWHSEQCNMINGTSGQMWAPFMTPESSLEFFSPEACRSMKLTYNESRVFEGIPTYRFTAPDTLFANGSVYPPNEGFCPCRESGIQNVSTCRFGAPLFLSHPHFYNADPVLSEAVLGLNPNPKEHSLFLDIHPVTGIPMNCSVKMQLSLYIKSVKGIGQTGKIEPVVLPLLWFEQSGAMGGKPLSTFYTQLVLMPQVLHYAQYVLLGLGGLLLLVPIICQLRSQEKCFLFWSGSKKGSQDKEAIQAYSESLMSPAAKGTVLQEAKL
Kir21 inh: inhibitors of mouse Kir2.1 inward-rectifier potassium channel; P35561; B-score at 10 µM; hit rate 0.85% among 310,000; HEK293-Kir2.1, FluxOR thallium flux fluorescence; hits give low values;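 active means fluorescence ratio B-score at or below minus 3 SD of library scores, with starting-brightness B-score within 2 SD, cut at about -4.2 in these data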;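 further: channel flux triggered by added potassium and thallium sulfate stimulus; B-score of peak minus minimum fluorescence over baseline after thallium stimulus; more negative B-score means stronger Kir2.1 block with less thallium influx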
SR-BI DiI-HDL act: activators of SR-BI mediated HDL lipid uptake. CHO ldlA[mSR-BI] cells, DiI-HDL uptake fluorescence, 3 h; 100 = double the neutral-control signal. activation, % at 12.5 µM. hit rate 0.096% among 320,000;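 active means mean replicate activation of at least 60% and every replicate at or above 60%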
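Test system: SR-BI-overexpressing, LDLR-lacking CHO cells. Measured by: DiI fluorescence, bottom read. Medium: Ham's F12 with 0.5% BSA, HEPES 25 mM, pH 7.4. Timing: 3 h uptake period with compound, 37 °C.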
Large screens that a line does not name were inactive.

COc1ccc(-c2noc(CCC(=O)NCCCN3CCC(Cc4ccccc4)CC3)n2)cc1	Kir21 inh -4.62 (no result: TMEM16A act)
CNC(=O)NC(=O)CSc1ccc(S(=O)(=O)N2CCOCC2)cn1	none (no result: ANO1 block, FID counter, Kir21 inh)
Oc1ccc(C[C@H]2CNC(=S)N2CC2CCCN2C[C@H](Cc2ccccc2)N2C[C@H](Cc3ccc(O)cc3)N(CCc3ccccc3)C2=S)cc1 (some centres not stated)	SR-BI DiI-HDL act 108 (no result: TMEM16A act, ANO1 block, FID counter, Kir21 inh)
COc1ccc(N2CCN(c3nc4c(c(=O)n(C)c(=O)n4C)n3CCCc3ccccc3)CC2)cc1	SR-BI DiI-HDL act 373 (no result: FID counter)
COc1ccccc1CNCc1cc(OC)c(OC)cc1OC	none
CC12CN(C(=O)c3cccc([N+](=O)[O-])c3)C3(C#N)CC1CCC23C (configuration not stated)	none
COc1ccc(C2C(C#N)=C(C)NC3=C2C(=O)c2ccccc23)cc1 (configuration not stated)	none
CCN1C(=O)/C(=C/N(C(C)=O)c2ccccc2)N(c2ccccc2)C1=S	Kir21 inh -4.55
CC(=O)c1ccc(N2CCN(C(=O)c3cc4c(s3)CCCC4)CC2)cc1	TMEM16A act -37.1
CCOc1ccccc1NC(=O)C(NCC1CCCCC1)c1ccccc1 (configuration not stated)	ANO1 block 25
CCc1ccc(CN(C)CC(O)COc2cccc3ccccc23)cc1 (configuration not stated)	Kir21 inh -16
O=C1OC(CN(Cc2ccccc2)Cc2ccccc2)CN1N=Cc1ccc([N+](=O)[O-])o1 (configuration not stated)	none (no result: ANO1 block, FID counter, Kir21 inh)
CC(=O)Nc1ccc(SCC(=O)Nc2ccccc2-c2ccccc2)cc1	Kir21 inh -4.28
O=S(=O)(CC(CN1CCCCC1)N1CCCCC1)c1ccc2ccccc2c1 (configuration not stated)	none (no result: ANO1 block)
O=S(=O)(c1ccccc1)c1nc(-c2ccccc2)oc1N1CCOCC1	none
COc1ccccc1NC(=O)c1cc(-c2cc(OC)c(OC)c(OC)c2)nc2ccccc12	none
COc1ccc(-c2c(-c3cc(OC)cc(OC)c3)n(C)c3ccc(-c4cccc5[nH]ccc45)cc23)cc1	none (no result: ANO1 block, FID counter, Kir21 inh)
CCCC(=O)Nc1ccc(C(=O)Nc2cc(C(F)(F)F)ccc2Cl)cc1	SR-BI HDL uptake 74
COc1ccccc1N1CCN(C(=O)c2cccc(S(=O)(=O)NCc3cccnc3)c2)CC1	none (no result: ANO1 block, FID counter, Kir21 inh)
CCC(C)NC(=O)C1(N2C(=O)c3ccccc3C2=O)CCCC1 (configuration not stated)	none (no result: ANO1 block, FID counter, Kir21 inh)
CN(Cc1ccccc1)C(=O)c1[nH]cnc1C(=O)Nc1ccon1	none (no result: ANO1 block, FID counter, Kir21 inh)
O=C(NCc1ccc(Cl)cc1)c1ccc(CNc2c(N3CCOCC3)c(=O)c2=O)cc1	none
Cc1ccccc1CN(C)CC(=O)Nc1ccccc1-c1ccccc1	Kir21 inh -5.56
COc1ccc(-c2c(C)nc3c(-c4ccccn4)cnn3c2N)cc1	none
Cc1ccc(NC(=O)c2ccc(OCc3c(C)noc3C)cc2)nc1	none (no result: ANO1 block, FID counter, Kir21 inh)
O=C(O)C1=CC[C@@H](c2ccc(Cl)cc2)N(S(=O)(=O)c2ccc(Cl)cc2)[C@H]1c1cccc(Cl)c1	ANO1 block 100 (no result: FID counter, Kir21 inh)
CC1CN(S(=O)(=O)c2cc(C(=O)NCCCN3CCCC3=O)ccc2Cl)CC(C)O1 (configuration not stated)	none (no result: ANO1 block, FID counter, Kir21 inh)
O=C(COc1ccc(F)c(Cl)c1)N1CCCCCCC1	none
Cc1cc(N2CCCC2)nc2ccc(NC(=S)NCCCN3CCC(C)CC3)cc12	FID counter 47
COc1ccc(/C=C/C(=O)NC(=S)Nc2ccc(S(=O)(=O)N=C(N)N)cc2)cc1OC	SR-BI DiI-HDL act 286
COc1ccc(C(OC(=O)c2ccco2)C(=O)NC2CCCCC2)cc1OC (configuration not stated)	SR-BI DiI-HDL act 336
CCN(CC)c1ccc(/C=C(/C#N)c2nc3ccc(C)cc3[nH]2)c(OC(C)C)c1	SR-BI HDL uptake 101.8
C[C@@H]1NC(=O)c2cc([N+](=O)[O-])cc(I)c2NCCCC[C@@H](C(N)=O)NC(=O)[C@H](CCC(=O)O)NC1=O	none (no result: Kir21 inh)
COc1ccc(-c2oc(NC(C)=O)c(C#N)c2-c2ccc(OC)cc2)cc1	none
O=S(=O)(c1ccccc1)N1N=C(c2ccccc2)CC1c1ccco1 (configuration not stated)	none (no result: TMEM16A act, SR-BI HDL uptake, SR-BI DiI-HDL act)
Cc1ccccc1CS(=O)(=O)c1nnc([C@H](CC(C)C)NC(=O)OC(C)(C)C)o1	none
Cc1ccc(-c2c(C)n([O-])c3c([n+]2=O)CCCC3)cc1	none
Cc1[nH]c(C)c(S(=O)(=O)NCc2ccc(F)cc2)c1C(=O)N1CCCC1	none
COc1cccc(-c2c(-c3cc(OC)cc(OC)c3)n(C)c3ccc(-c4ccc(OC)nc4)cc23)c1	none (no result: ANO1 block, FID counter, Kir21 inh)
Cc1cc[n+](-c2[nH]c(=O)sc2/C=N/NC([S-])=Nc2ccccc2)cc1	TMEM16A act -5
CC1CN(C2CCN(S(=O)(=O)c3ccccc3)CC2)CC(C)O1 (configuration not stated)	SR-BI DiI-HDL act 288.7
COc1ccc(S(=O)(=O)NCc2cccs2)cc1	none
CCC(C)(C)c1ccc(OCCCC[n+]2cccc(C)c2C)c(C(C)(C)CC)c1	ANO1 block 100, Kir21 inh -9.53
Cc1oc2cc3oc(=O)c(CCC(=O)N[C@H](C(=O)O)C(C)C)c(C)c3cc2c1C	none
COc1cccc(OCC(=O)Nc2ccncc2)c1	none
CN(C)CCCOc1ccc2c(c1)Sc1ccccc1CC2=O	Kir21 inh -4.23
CCC1=NN(C(=O)c2ccc(C)cc2)C(O)(c2ccc(Br)cc2)C1 (configuration not stated)	SR-BI DiI-HDL act 103
COc1cc(C(=O)NCCC(C)C)c([N+](=O)[O-])cc1OC	SR-BI HDL uptake 82
O=C(CSC(=S)N1CCCC1)N1CCN(S(=O)(=O)c2ccccc2F)CC1	none (no result: FID counter)
O=C(COc1ccc(C(=O)c2ccccc2)cc1)NCc1ccc(F)cc1	none
Clc1ccc(OCCCN2CCCC2)cc1Cl	none
CC[C@@H](C)[C@H](NC(=O)OC(C)(C)C)c1nnc(S(=O)(=O)Cc2cc(C)ccc2C)o1	Kir21 inh -9.11
O=C(/C=C/c1ccc([N+](=O)[O-])cc1)c1cccnc1	Kir21 inh -4.3
Cc1ccccc1-c1nc(CS(=O)(=O)CC(=O)NCCCN2CC(C)CC(C)C2)c(C)o1 (configuration not stated)	FID counter 37
CCOc1ccc(CN2CCN(C(=O)c3cccc4ccccc34)CC2)cc1	none
CN=C1S/C(=C\c2ccc(OCC(=O)OC)c(OC)c2)C(=O)N1C	SR-BI DiI-HDL act 441
Cc1oc(-c2ccccc2Cl)nc1CSCC(=O)NC1CCCC1	Kir21 inh -4.7
CNc1nc(SCc2ccc(C)cc2)nc2c1CCCC2	ANO1 block 100
